Calls of active or inactive are those of the source. The calls are words filed in the database; no cut-off is given here.
Tests used:
[1] = target: Mitogen-activated protein kinase kinase kinase 14 (Homo sapiens, UniProt Q99558); assay: Inhibition of recombinant N-terminal GST-fused human NIK (319 to 947 residues) expressed in baculovirus expression system incubated for 120 mins in presence of ATP by ADP-glo based luminescence assay
Method in brief: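 ADP-Glo luminescence assay with recombinant human MAP3K14. Buffer: Tris pH 7.5, 2 mM DTT, 2 mM MgCl₂, 100 µM Na₃VO₄, 0.02 mg/mL BSA, 5% DMSO; ATP 10 µM. Reaction 120 min at room temperature; ADP-Glo reagent 40 min, then detection reagent 40 min. Mean ± SD from two independent experiments.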

[2] = target: Tyrosine-protein kinase JAK1 (Homo sapiens, UniProt P23458); assay: Inhibition of human JAK1 using poly[Glu:Tyr] (4:1) as substrate in presence of [gamma33P]ATP by hotspot assay
Chain of Tyrosine-protein kinase JAK1 (P23458 whole entry): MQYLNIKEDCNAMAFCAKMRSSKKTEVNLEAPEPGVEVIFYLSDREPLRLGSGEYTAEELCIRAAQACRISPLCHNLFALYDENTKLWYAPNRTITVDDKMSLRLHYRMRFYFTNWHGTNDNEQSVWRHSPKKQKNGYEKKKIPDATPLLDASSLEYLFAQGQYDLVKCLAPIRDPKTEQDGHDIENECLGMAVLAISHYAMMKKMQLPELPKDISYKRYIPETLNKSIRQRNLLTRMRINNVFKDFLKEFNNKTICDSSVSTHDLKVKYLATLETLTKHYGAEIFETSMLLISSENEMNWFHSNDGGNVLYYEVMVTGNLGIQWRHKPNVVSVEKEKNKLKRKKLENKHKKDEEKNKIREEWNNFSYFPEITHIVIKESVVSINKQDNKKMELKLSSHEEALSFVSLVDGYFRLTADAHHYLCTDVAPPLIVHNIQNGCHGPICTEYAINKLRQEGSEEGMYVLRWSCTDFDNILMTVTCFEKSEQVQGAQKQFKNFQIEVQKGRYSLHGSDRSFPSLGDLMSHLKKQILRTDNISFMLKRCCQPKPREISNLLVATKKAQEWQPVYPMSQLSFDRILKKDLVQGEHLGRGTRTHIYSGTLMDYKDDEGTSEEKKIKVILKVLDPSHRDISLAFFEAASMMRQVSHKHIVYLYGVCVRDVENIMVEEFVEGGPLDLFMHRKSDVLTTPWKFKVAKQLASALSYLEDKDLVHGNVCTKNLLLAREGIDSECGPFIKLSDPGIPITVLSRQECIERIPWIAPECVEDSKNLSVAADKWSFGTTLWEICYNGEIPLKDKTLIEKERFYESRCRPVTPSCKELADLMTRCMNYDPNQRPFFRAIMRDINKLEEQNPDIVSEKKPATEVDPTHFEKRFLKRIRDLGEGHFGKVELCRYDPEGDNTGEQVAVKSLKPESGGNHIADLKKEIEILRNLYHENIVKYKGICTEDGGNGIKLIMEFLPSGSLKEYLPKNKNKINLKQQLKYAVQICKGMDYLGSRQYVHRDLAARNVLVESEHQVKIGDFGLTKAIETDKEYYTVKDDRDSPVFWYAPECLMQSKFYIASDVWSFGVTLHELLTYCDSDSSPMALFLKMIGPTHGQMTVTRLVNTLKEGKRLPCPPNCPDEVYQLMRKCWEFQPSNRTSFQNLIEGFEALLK

J774 [3] = assay: Antiinflammatory activity in mouse J774 cells assessed as inhibition of LPS-induced NO production at 1 uM preincubated for 2 hrs followed by LPS stimulation and measured after 22 hrs by Griess reagent based assay relative to control; type: functional
Method in brief: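 J774 macrophages seeded at 2*10^4 cells/mL, 24 h at 37 °C 5% CO₂; compound in DMSO at 1 µM, 3 replicate wells, 2 h pre-incubation, then LPS at 1 ug/mL final for 22 h. Supernatant nitrite read with Griess reagent at 540 nm against a sodium nitrite standard curve. Inhibition % = (model − compound)/(model − control) NO ×100; mean ± SD, three independent experiments.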

T-cell = assay: Antiinflammatory activity in mouse T cells assessed as inhibition of conA-induced induced T cell proliferation at 0.4 uM incubated for 48 hrs by CCK8 assay relative to control; type: functional
Homo sapiens = organism: Homo sapiens; assay: Selectivity ratio of IC50 for human TRKC to IC50 for human NIK
[4] = Elimination half life in monkey liver microsomes incubated for 10 mins followed by potassium phosphate buffer addition and measured after 5 to 60 mins by LC-MS/MS analysis; type: ADME, Macaca mulatta, Microsome; settings: rhesus monkey, read-out: beta t1/2
Method in brief: (§1)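 Rat, dog, monkey or human liver microsomes pre-incubated with compound at 37 °C for 10 min; reaction started after pre-warming and stopped at 5, 15, 30, 60 min with chilled quench containing tolbutamide and labetalol. No-cofactor control in 100 mM potassium phosphate for 60 min. LC-MS/MS analysis; first-order fit: k = −slope, T1/2 = 0.693/k, CLint = k/microsomal protein concentration.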

[5] = Intrinsic clearance in dog liver microsomes assessed as per mg of protein incubated for 10 mins followed by potassium phosphate buffer addition and measured after 5 to 60 mins by LC-MS/MS analysis; type: ADME, Canis lupus familiaris, Microsome; settings: read-out: CLH; method in brief: as §1
[6] = Intrinsic clearance in rat liver microsomes assessed as per mg of protein incubated for 10 mins followed by potassium phosphate buffer addition and measured after 5 to 60 mins by LC-MS/MS analysis; type: ADME, Microsome; settings: read-out: CLH; method in brief: as §1
[7] = Volume of distribution in Sprague-Dawley rat at 1 mg/kg, iv administered as single bolus dose by LC-MS/MS analysis; type: ADME, organism-based; settings: in vivo
Method in brief: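 SD rats, 3 per group. Single IV bolus at 1 mg/kg in DMSO:PEG200:saline 20:20:60 (0.2 mg/mL), or oral gavage at 10 mg/kg as suspension in 0.5% CMC-Na/0.2% Tween 80 (1 mg/mL). Plasma protein-precipitated with acetonitrile containing internal standards, then quantified by LC-MS/MS. Parameters derived by noncompartmental analysis. Mean ± SD.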

[8] = Clearance in Sprague-Dawley rat at 1 mg/kg, iv administered as single bolus dose by LC-MS/MS analysis; type: ADME, organism-based; settings: in vivo
[9] = AUC (0 to infinity) in Sprague-Dawley rat at 10 mg/kg, po administered via gavage by LC-MS/MS analysis; type: ADME, organism-based; set-up: dose 10 mg/kg, time infinity, route oral; settings: in vivo
Method in brief: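 Single oral gavage in SD rats, 3 per group, as a suspension in saline with 0.5% CMC-Na and 0.2% Tween 80, 1 mg/mL. Plasma protein-precipitated with ACN containing internal standards, then LC-MS/MS. AUC0-∞ by linear trapezoidal rule, noncompartmental analysis. Mean ± SD of three rats.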

[10] = Oral bioavailability in Sprague-Dawley rat at 10 mg/kg administered via gavage by LC-MS/MS analysis; type: ADME, organism-based; settings: in vivo
J774 [11] = assay: Antiinflammatory activity in mouse J774 cells assessed as reduction in LPS-induced IL-1 beta mRNA level by SYBR green dye-based quantitative PCR analysis; type: functional, cell-based
Method in brief: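 LPS-stimulated J774 macrophages; mRNA quantified by qPCR using 4 µL cDNA plus 16 µL master mix per reaction. Mean ± SD of three biological replicates; significance by two-tailed Student's t-test against the model group.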

Mus musculus [12] = assay: Protection against IMQ-induced dermatitis in C57 mouse model of psoriasis assessed as reduction in skin swelling at 60 to 120 mg/kg, ig administered once daily starting from day 3 post IMQ-challenge and measured 2 days post-last dose of IMQ; type: functional, organism-based
Method in brief: (§2)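 C57 mice given 5% imiquimod cream on the back once daily for 7 days; intragastric dosing 60 or 120 mg/kg once daily from day 3 to end, n = 6 per group. Dorsal skin phenotype assessed by imaging.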

Mus musculus [13] = assay: Protection against IMQ-induced dermatitis in C57 mouse model of psoriasis assessed as reduction in roughness at 60 to 120 mg/kg, ig administered once daily starting from day 3 post IMQ-challenge and measured 2 days post-last dose of IMQ; type: functional, organism-based; method in brief: as §2
Mus musculus [14] = assay: Protection against IMQ-induced dermatitis in C57 mouse model of psoriasis assessed as reduction in dermal scales at 120 mg/kg, ig administered once daily starting from day 3 post IMQ-challenge and measured 2 days post-last dose of IMQ; type: functional, organism-based; method in brief: as §2
Mus musculus [15] = assay: Suppression of IMQ-induced psoriasis in ig dosed C57 mouse assessed as reduction in serum TNFalpha level administered once daily starting from day 3 post IMQ-challenge and measured 2 days post-last dose of IMQ by ELISA; type: functional, organism-based
Method in brief: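 Psoriasis-like dermatitis induced by 5% imiquimod cream on back skin of C57 mice, q.d. for seven days. Oral (i.g.) dosing q.d. at 60 or 120 mg/kg from day 3 to study end, n = 6 per group. At end, blood held at 4 °C for 12 h, then centrifuged. Serum TNFα measured by ELISA. Mean ± SEM.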

Mus musculus [16] = assay: Suppression of IMQ-induced psoriasis in C57 mouse assessed as reduction in macrophage infiltration in back skin tissue at 60 to 120 mg/kg, ig administered starting from day 3 post IMQ-challenge and measured 2 days post-last dose of IMQ by F4/80 immunofluorescence staining based assay; type: functional, organism-based
Method in brief: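 IMQ-induced C57 mice (5% cream 7 days; 60 or 120 mg/kg i.g. daily from day 3). Frozen back-skin sections, 6 µm, stained with F4/80 antibody, DAPI counterstain, and imaged by confocal microscopy. Significance by two-tailed t-test.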

[17] = target: Mitogen-activated protein kinase kinase kinase 14 (Mus musculus) (UniProt Q9WUL6); assay: In vivo inhibition of NIK in C57 mouse model of IMQ-induced psoriasis assessed as reduction in NF-kappaB signalling in back skin by measuring decrease in mRNA IL-12 level at 60 to 120 mg/kg, po administered starting from day 3 post IMQ-challenge and measured 2 days post-last dose of IMQ by qPCR analysis; type: functional, organism-based
Chain of Mitogen-activated protein kinase kinase kinase 14 (Mus musculus) (Q9WUL6 whole entry): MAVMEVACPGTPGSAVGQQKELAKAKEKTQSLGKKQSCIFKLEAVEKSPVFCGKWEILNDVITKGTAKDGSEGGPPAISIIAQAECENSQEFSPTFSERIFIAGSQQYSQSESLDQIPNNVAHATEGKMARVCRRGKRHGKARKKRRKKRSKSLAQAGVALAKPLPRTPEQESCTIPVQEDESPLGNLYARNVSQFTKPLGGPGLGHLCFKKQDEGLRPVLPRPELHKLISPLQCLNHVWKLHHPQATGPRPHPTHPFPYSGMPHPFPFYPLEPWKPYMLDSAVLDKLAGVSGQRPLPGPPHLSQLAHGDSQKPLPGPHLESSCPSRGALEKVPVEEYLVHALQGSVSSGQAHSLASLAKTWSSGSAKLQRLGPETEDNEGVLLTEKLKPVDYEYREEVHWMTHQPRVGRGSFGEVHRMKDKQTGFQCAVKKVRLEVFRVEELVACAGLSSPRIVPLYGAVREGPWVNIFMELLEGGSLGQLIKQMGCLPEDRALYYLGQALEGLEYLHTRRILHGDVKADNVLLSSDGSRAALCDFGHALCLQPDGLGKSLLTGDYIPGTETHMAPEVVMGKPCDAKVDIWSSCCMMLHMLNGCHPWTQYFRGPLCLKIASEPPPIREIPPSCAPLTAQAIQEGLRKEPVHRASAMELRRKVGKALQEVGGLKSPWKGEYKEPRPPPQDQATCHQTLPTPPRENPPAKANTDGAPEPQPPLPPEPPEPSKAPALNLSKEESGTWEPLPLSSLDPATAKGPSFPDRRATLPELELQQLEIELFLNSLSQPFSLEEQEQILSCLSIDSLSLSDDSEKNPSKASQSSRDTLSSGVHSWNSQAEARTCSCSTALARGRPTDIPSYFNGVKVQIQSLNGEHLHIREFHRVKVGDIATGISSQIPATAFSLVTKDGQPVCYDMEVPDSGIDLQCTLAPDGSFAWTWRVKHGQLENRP
Method in brief: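 C57 mice had 5% imiquimod cream applied to the back skin once daily for seven consecutive days. Oral gavage dosing at 60 or 120 mg/kg once daily started on day 3 and continued to the end, with n = 6 per group alongside normal and IMQ-only model groups. Back-skin mRNA was quantified by qPCR.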

Chain of Mitogen-activated protein kinase kinase kinase 14 (Q99558 whole entry, the tested form may be a part): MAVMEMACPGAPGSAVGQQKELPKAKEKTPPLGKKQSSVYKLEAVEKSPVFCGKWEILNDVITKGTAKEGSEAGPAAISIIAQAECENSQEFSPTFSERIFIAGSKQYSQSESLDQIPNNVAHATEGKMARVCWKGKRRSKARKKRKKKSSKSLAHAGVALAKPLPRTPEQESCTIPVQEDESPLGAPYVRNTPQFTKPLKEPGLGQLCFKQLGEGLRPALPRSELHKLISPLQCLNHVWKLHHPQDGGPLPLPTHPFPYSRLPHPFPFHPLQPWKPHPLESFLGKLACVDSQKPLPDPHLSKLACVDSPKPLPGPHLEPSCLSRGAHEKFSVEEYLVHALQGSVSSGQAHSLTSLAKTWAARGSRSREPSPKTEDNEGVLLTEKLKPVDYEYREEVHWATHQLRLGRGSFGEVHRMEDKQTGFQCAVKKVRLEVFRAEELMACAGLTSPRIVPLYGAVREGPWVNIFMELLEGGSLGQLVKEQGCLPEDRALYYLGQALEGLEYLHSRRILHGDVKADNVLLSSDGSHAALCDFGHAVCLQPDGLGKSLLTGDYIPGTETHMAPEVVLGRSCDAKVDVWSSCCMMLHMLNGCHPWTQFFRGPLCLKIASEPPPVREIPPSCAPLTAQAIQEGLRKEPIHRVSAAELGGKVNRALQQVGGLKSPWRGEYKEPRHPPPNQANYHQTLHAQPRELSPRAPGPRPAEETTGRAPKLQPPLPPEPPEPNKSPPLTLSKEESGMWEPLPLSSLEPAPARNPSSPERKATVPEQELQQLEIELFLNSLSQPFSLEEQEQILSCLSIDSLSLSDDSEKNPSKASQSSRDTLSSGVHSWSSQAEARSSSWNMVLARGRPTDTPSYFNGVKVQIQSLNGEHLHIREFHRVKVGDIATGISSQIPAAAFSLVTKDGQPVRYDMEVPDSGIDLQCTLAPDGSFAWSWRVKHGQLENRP

IC50 [1]: 9.87 nM
IC50 [2]: 183 nM
Ratio IC50 (Homo sapiens): 4 to 20
half-life [4]: 18 min
microsomal CLint [5]: 43.3 µL/min/mg
microsomal CLint [6]: 45 µL/min/mg
Vd [7]: 2.73 L/kg
clearance [8]: 40.3 mL/min/kg
AUC(0-inf) [9]: 2680 ng·h/mL
bioavailability [10]: 64%
inhibition [17]: Active
Compound: CC(O)(C#Cc1ccc(N2CCOCC2)c(Nc2ncnc3[nH]ccc23)c1)c1nccs1 (racemic)
inhibition at 1 µM (J774 [3]): 86.3%
inhibition at 0.4 µM (T-cell): 36%
Activity (J774 [11]): Active
Activity (Mus musculus [12]): Active
Activity (Mus musculus [13]): Active
Activity (Mus musculus [14]): Active
inhibition (Mus musculus [15]): Dose-dependent effect
inhibition (Mus musculus [16]): Active

Source: ChEMBL document CHEMBL4616671, “Identification of N-Phenyl-7H-pyrrolo[2,3-d]pyrimidin-4-amine Derivatives as Novel, Potent, and Selective NF-κB Inducing Kinase (NIK) Inhibitors for the Treatment of Psoriasis” (J Med Chem, 2020)
